Results collected from several papers.
Compare with care: the assays were run in different laboratories.
Target: Prostaglandin G/H synthase 2 (PTGS2, Homo sapiens, UniProt P35354)
Read-out: enzyme activity
Action: inhibitor
Sequence (P35354 18-604, as in one of the studies): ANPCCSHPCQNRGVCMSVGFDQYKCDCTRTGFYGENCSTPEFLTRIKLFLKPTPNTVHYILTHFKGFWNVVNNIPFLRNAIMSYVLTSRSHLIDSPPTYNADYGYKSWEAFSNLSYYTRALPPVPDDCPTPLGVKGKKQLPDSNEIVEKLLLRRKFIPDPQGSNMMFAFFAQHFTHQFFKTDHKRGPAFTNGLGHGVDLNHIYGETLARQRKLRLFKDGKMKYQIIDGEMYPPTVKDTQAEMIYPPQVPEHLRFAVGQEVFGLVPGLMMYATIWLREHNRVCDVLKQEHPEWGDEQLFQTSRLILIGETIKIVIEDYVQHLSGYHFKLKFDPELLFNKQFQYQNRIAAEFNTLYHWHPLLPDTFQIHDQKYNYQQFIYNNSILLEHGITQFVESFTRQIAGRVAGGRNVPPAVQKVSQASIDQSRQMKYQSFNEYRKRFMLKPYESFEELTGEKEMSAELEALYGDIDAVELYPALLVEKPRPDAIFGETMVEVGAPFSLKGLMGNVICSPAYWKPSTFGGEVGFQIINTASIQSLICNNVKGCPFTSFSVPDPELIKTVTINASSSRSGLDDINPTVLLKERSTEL

| Compound | test | conditions | measurement | value |
| --- | --- | --- | --- | --- |
| COc1ccc(-c2ccc(N)cc2-c2nc3ccccc3s2)cc1 | absorbance | 10 µM | inhibition | 10.3% |
| COCc1c(-c2cc3cc(C)cc(OC)c3s2)c2c(N)ncnn2c1CN1CCNC(=O)C1 |  | 10 µM | inhibition | 6% |
| O=C(Nc1cccnn1)N1CCN([C@@H]2CCOc3cc(C(F)(F)F)ccc32)CC1 |  | 20 µM | inhibition | -2% |
| NS(=O)(=O)c1ccc(-c2ncccc2-c2nc3ccccc3s2)cc1 | absorbance | 10 µM | inhibition | 88.5% |
| C[C@H](C(=O)N[C@H]1COc2ccccc2[C@@H]1S(C)(=O)=O)c1ccc(F)cc1 |  | 10 µM | inhibition | -27% |
| Cc1ncc(C)n2nc(/C=C/c3nc(N4CCCC4)cc(N4CCOCC4)n3)nc12 |  | 10 µM | inhibition | 0% |
| Clc1ccc2c(C3CCN(CCc4c[nH]c5ccccc45)CC3)c[nH]c2c1 |  | 10 µM | inhibition | 79% |
| Nc1ncc(-c2nc(N3CCOCC3)nc(N3CCOCC3)n2)c(C(F)F)n1 |  | 10 µM | remaining activity | 99% |
| c1ccc(C(NCCNC(c2ccccc2)c2ccccc2)c2ccccc2)cc1 |  | 10 µM | inhibition | 0% |
| Cc1ccc(-c2nc3ccccc3s2)c(-c2ccc(S(C)(=O)=O)cc2)c1 | absorbance | 10 µM | inhibition | 72% |
